IC50 data for nine compounds are collected here from ChEMBL document CHEMBL1156252, “Sigma-1 ligands: Tic-hydantoin as a key pharmacophore” (Eur J Med Chem, 2010).

Each structure is given as a SMILES string.

Molecular target in one assay: not listed separately
In words: Displacement of [3H]DTG […] from sigma 2 receptor in rat cerebral cortex after 120 mins. Format: tissue-based. Put shortly: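 Rat cerebral cortex membranes incubated with […] (5 nM) plus (+)-pentazocine (300 nM) to mask σ1 sites, with a concentration range of test compound, 2 h at 22 °C in 5 mM Tris/HCl pH 7.4. […] Bound ligand was collected by GF/B filtration, washed with ice-cold saline and counted by liquid scintillation.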
On the technique in general: In a radioligand displacement assay an active substance lowers the binding of a labelled ligand.
Regarding `CN(CCCN1C(=O)[C@@H]2Cc3ccccc3CN2C1=O)Cc1ccccc1`, the IC50 (usually the concentration that gives 50% inhibition) is > 500 nM.

Another assay has as its target Sigma-1 receptor (Homo sapiens, Jurkat). The assay can be described thus: Displacement of [3H](+)-pentazocine from sigma 1 receptor in human Jurkat cells by scintillation counting.
With `CN(CCCN1C(=O)C2Cc3ccccc3CN2C1=S)Cc1ccccc1` (centres undefined), the half-inhibitory concentration (IC50) amounted to 4.5 nM.

For `CN(CCCN1C(=O)[C@H](Cc2ccccc2)N(C)C1=O)Cc1ccccc1`, the 50% inhibitory concentration (IC50) was > 200 nM.

Turning to `CN(CCCN1C(=O)[C@H]2Cc3ccccc3C[C@H]2C1=O)Cc1ccccc1`, the IC50 was found to be 57 nM. That is a double-digit nanomolar value. On the same count and under the same terms, in the case of `CN(CCCN1C(=O)c2ccncc2C1=O)Cc1ccccc1` it was > 200 nM; in that of `CN(CCCn1c(=O)[nH]c2ccccc2c1=O)Cc1ccccc1`, 116 nM; in that of `CN(CCCN1C(=O)c2cccnc2C1=O)Cc1ccccc1`, > 200 nM. With `CN(CCCn1c(=O)[nH]c2ccc(Cl)cc2c1=O)Cc1ccccc1`, the IC50 is > 200 nM. For the compound `CN(CCCn1c(=O)[nH]c2ccc(I)cc2c1=O)Cc1ccccc1`, the concentration for half-maximal inhibition (IC50) amounted to 103 nM.
